{"source": "ChEMBL document CHEMBL4393703", "about": "“Organoseleno cytostatic derivatives: Autophagic cell death with AMPK and JNK activation” (Eur J Med Chem, 2019)", "key": {"[1]": {"experiment": "Cytotoxicity against human 184B5 cells assessed as reduction in cell growth at 10 uM incubated for 48 hrs by MTT assay", "type": "cell-based", "conditions": "read-out: Activity", "method_in_brief": "(§1)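 Two-concentration MTT screen (10 and 100 µM; the 10 µM readings are the values here) run before full dose-response profiling. Cells seeded at 8,000–40,000 per well depending on cell size and left overnight, then exposed to compound for 48 h. MTT (2 mg/mL stock) added for 4 h, formazan dissolved in DMSO, absorbance read at 550 nm. Growth given as percent of untreated controls, averaged.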"}, "PC-3": {"system": "PC-3", "experiment": "Antiproliferative activity against human PC3 cells assessed as reduction in cell growth at 10 uM incubated for 48 hrs by MTT assay", "type": "functional", "parameters": "scale not given: the % may be the effect or the level left", "method_in_brief": "as §1"}, "HT-29": {"system": "HT-29", "experiment": "Antiproliferative activity against human HT-29 cells assessed as reduction in cell growth at 10 uM incubated for 48 hrs by MTT assay", "type": "functional", "parameters": "scale not given: the % may be the effect or the level left", "method_in_brief": "as §1"}, "CCRF-CEM": {"system": "CCRF-CEM", "experiment": "Antiproliferative activity against human CCRF-CEM cells assessed as reduction in cell growth at 10 uM incubated for 48 hrs by MTT assay", "type": "functional", "parameters": "scale not given: the % may be the effect or the level left", "method_in_brief": "as §1"}, "[2]": {"experiment": "Antiproliferative activity against human HTB-54 cells assessed as reduction in cell growth at 10 uM incubated for 48 hrs by MTT assay", "type": "functional", "parameters": "scale not given: the % may be the effect or the level left", "method_in_brief": "as §1"}, "K562": {"system": "K562", "experiment": "Antiproliferative activity against human K562 cells assessed as reduction in cell growth at 10 uM incubated for 48 hrs by MTT assay", "type": "functional", "parameters": "scale not given: the % may be the effect or the level left", "method_in_brief": "as §1"}, "MCF7": {"system": "MCF7", "experiment": "Antiproliferative activity against human MCF7 cells assessed as reduction in cell growth at 10 uM incubated for 48 hrs by MTT assay", "type": "functional", "parameters": "scale not given: the % may be the effect or the level left", "method_in_brief": "as §1"}, "MOLT-4": {"system": "MOLT-4", "experiment": "Antiproliferative activity against human MOLT4 cells assessed as reduction in cell growth at 10 uM incubated for 48 hrs by MTT assay", "type": "functional", "parameters": "scale not given: the % may be the effect or the level left", "method_in_brief": "as §1"}, "[3]": {"experiment": "Cytotoxicity against human BEAS2B cells assessed as reduction in cell growth at 10 uM incubated for 48 hrs by MTT assay", "type": "cell-based", "conditions": "BEAS-2B cells, read-out: Activity", "method_in_brief": "as §1"}}, "data": [{"smiles": "O=C(O)COCC(=O)Nc1ccc([Se][Se]c2ccc(NC(=O)COCC(=O)O)cc2)cc1", "values": [{"measurement": "inhibition at 48 h, 10 µM", "setting": "[1]", "value": 72.1, "unit": "%"}, {"measurement": "Activity", "setting": "PC-3", "value": 36.49, "unit": "%"}, {"measurement": "Activity", "setting": "HT-29", "value": 71.63, "unit": "%"}, {"measurement": "Activity", "setting": "CCRF-CEM", "value": 67.11, "unit": "%"}, {"measurement": "Activity", "setting": "[2]", "value": 59.62, "unit": "%"}, {"measurement": "Activity", "setting": "K562", "value": 120.32, "unit": "%"}, {"measurement": "Activity", "setting": "MCF7", "value": 58.4, "unit": "%"}, {"measurement": "Activity", "setting": "MOLT-4", "value": 100.26, "unit": "%"}, {"measurement": "inhibition at 48 h, 10 µM", "setting": "[3]", "value": 56.8, "unit": "%"}]}, {"smiles": "O=C(O)c1ccccc1C(=O)Nc1ccc([Se][Se]c2ccc(NC(=O)c3ccccc3C(=O)O)cc2)cc1", "values": [{"measurement": "inhibition at 48 h, 10 µM", "setting": "[1]", "value": 93.4, "unit": "%"}, {"measurement": "Activity", "setting": "PC-3", "value": 98.48, "unit": "%"}, {"measurement": "Activity", "setting": "HT-29", "value": 98.98, "unit": "%"}, {"measurement": "Activity", "setting": "CCRF-CEM", "value": 84.92, "unit": "%"}, {"measurement": "Activity", "setting": "[2]", "value": 100.9, "unit": "%"}, {"measurement": "Activity", "setting": "K562", "value": 95.27, "unit": "%"}, {"measurement": "Activity", "setting": "MCF7", "value": 107.45, "unit": "%"}, {"measurement": "Activity", "setting": "MOLT-4", "value": 96.04, "unit": "%"}, {"measurement": "inhibition at 48 h, 10 µM", "setting": "[3]", "value": 63.7, "unit": "%"}]}, {"smiles": "O=C(O)/C=C\\C(=O)Nc1ccc([Se][Se]c2ccc(NC(=O)/C=C\\C(=O)O)cc2)cc1", "values": [{"measurement": "inhibition at 48 h, 10 µM", "setting": "[1]", "value": 98.3, "unit": "%"}, {"measurement": "Activity", "setting": "PC-3", "value": 80.03, "unit": "%"}, {"measurement": "Activity", "setting": "HT-29", "value": 98.04, "unit": "%"}, {"measurement": "Activity", "setting": "CCRF-CEM", "value": 119.77, "unit": "%"}, {"measurement": "Activity", "setting": "[2]", "value": 79.95, "unit": "%"}, {"measurement": "Activity", "setting": "K562", "value": 97.45, "unit": "%"}, {"measurement": "Activity", "setting": "MCF7", "value": 94.07, "unit": "%"}, {"measurement": "Activity", "setting": "MOLT-4", "value": 105.28, "unit": "%"}, {"measurement": "inhibition at 48 h, 10 µM", "setting": "[3]", "value": 86.1, "unit": "%"}]}, {"smiles": "N#C[Se]c1ccc(NC(=O)c2ccccc2-c2ccccc2C(=O)O)cc1", "values": [{"measurement": "inhibition at 48 h, 10 µM", "setting": "[1]", "value": 116, "unit": "%"}, {"measurement": "Activity", "setting": "PC-3", "value": 103.12, "unit": "%"}, {"measurement": "Activity", "setting": "HT-29", "value": 103.42, "unit": "%"}, {"measurement": "Activity", "setting": "CCRF-CEM", "value": 100.75, "unit": "%"}, {"measurement": "Activity", "setting": "[2]", "value": 106.35, "unit": "%"}, {"measurement": "Activity", "setting": "K562", "value": 100.79, "unit": "%"}, {"measurement": "Activity", "setting": "MCF7", "value": 92.09, "unit": "%"}, {"measurement": "Activity", "setting": "MOLT-4", "value": 113.27, "unit": "%"}, {"measurement": "inhibition at 48 h, 10 µM", "setting": "[3]", "value": 89.3, "unit": "%"}]}]}
